Laboratory results from ChEMBL document CHEMBL3526004, “Interaction of silymarin flavonolignans with organic anion-transporting polypeptides” (Drug Metab Dispos, 2013).

Legend:
[1] = biological target: T1, Solute carrier organic anion transporter family member 1B1 (Homo sapiens, UniProt Q9Y6L6); assay: Inhibition of OATP1B1 (unknown origin) expressed in HEK293 cells assessed as reduction of [3H]estradiol-17beta-glucuronide uptake at 10 uM after 3 mins by beta-counting; type: ADME, cell-based; settings: hek293, 0.05 h
T1 sequence (Q9Y6L6 whole entry): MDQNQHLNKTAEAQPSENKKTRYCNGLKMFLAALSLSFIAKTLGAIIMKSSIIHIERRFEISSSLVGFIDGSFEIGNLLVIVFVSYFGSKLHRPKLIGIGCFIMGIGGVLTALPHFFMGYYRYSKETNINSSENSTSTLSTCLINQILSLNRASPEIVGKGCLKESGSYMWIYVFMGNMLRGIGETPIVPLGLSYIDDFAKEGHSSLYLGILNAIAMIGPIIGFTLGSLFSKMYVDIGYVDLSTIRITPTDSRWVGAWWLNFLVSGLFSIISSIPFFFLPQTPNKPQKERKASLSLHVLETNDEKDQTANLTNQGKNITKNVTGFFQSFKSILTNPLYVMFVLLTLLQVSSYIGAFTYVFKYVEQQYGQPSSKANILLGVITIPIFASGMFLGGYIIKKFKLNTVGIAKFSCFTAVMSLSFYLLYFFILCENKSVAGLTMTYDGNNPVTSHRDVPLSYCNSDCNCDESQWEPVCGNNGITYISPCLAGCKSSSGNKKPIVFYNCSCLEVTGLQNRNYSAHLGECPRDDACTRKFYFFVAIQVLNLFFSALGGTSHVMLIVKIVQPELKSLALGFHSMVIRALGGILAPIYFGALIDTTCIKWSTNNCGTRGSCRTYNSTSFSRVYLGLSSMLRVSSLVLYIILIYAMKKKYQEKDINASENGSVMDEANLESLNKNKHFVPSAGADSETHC
Method in brief: (§1)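 Confluent cells were washed in PBS, then given 1 µM [3H]-E2 17G (OATP1B1, OATP1B3 HEK293) or 1 µM [3H]-E1S (OATP2B1 MDCKII) with 10 µM compound in HBSS pH 7.4 for 3 min at 37°C. Uptake into mock or parental cells was subtracted after protein normalization. Results are % vehicle, mean ± SD of at least three experiments in triplicate.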

[2] = biological target: T2, Solute carrier organic anion transporter family member 1B3 (Homo sapiens, UniProt Q9NPD5); assay: Inhibition of OATP1B3 (unknown origin) expressed in HEK293 cells assessed as reduction of [3H]estradiol-17beta-glucuronide uptake at 10 uM after 3 mins by beta-counting; type: ADME, cell-based; settings: hek293, 0.05 h; method in brief: as §1
T2 sequence (Q9NPD5 whole entry): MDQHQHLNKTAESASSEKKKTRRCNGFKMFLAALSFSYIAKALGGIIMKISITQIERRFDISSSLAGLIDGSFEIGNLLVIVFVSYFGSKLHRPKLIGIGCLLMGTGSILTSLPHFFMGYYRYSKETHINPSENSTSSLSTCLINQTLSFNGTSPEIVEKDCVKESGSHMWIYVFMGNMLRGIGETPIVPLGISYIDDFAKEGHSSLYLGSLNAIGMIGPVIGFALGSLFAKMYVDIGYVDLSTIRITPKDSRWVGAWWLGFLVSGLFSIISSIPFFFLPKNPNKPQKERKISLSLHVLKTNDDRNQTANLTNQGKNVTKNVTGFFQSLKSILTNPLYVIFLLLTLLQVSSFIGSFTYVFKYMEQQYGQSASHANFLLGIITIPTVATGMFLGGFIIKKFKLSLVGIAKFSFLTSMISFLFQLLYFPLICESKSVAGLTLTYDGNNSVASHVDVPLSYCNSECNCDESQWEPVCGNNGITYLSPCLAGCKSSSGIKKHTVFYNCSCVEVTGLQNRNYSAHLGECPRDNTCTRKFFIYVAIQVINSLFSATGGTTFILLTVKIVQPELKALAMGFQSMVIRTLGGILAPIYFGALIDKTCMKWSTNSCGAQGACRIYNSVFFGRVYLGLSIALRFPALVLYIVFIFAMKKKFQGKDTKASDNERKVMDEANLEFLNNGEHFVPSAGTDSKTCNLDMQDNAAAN

[3] = biological target: T3, Solute carrier organic anion transporter family member 2B1 (Homo sapiens, UniProt O94956); assay: Inhibition of OATP2B1 (unknown origin) expressed in MDCK2 cells assessed as reduction of [3H]estrone-3-sulfate uptake at 10 uM after 3 mins by beta-counting; type: ADME, cell-based; settings: mdck-ii, 0.05 h; method in brief: as §1
T3 sequence (O94956 whole entry): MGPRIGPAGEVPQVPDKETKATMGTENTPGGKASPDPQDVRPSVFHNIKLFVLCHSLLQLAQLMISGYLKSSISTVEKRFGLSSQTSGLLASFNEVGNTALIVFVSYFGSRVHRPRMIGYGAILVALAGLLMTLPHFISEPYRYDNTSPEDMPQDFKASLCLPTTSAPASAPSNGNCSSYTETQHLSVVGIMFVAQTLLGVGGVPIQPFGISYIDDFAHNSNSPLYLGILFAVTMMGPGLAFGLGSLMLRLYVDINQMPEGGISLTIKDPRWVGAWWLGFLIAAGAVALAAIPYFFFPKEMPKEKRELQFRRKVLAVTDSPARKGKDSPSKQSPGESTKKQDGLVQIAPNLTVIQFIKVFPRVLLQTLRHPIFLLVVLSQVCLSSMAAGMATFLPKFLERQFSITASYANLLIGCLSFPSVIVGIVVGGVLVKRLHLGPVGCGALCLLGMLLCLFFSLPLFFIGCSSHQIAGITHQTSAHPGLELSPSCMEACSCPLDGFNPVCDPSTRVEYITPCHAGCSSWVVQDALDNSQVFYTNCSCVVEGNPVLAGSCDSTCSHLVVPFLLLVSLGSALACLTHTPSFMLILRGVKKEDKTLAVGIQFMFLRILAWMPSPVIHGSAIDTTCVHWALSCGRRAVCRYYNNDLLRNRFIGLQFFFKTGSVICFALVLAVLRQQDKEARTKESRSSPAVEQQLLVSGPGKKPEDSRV

[4] = Ratio of fCmax in portal vein of patient with chronic noncirrhotic HCV infection at 700 mg to IC50 for OATP1B1 (unknown origin) expressed in HEK293 cells; set-up: species or system Homo sapiens
[5] = biological target: T3, Solute carrier organic anion transporter family member 2B1; assay: Inhibition of OATP2B1 (unknown origin) expressed in MDCK2 cells assessed as reduction of [3H]estrone-3-sulfate uptake after 3 mins by beta-counting; type: ADME, cell-based, MDCK-II
Method in brief: (§2)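 Transfected HEK293 (G418) or MDCKII (hygromycin B) cells were co-incubated with 0-100 µM compound and [3H]-E2 17G (1 µM, 0.25 µCi/ml; OATP1B1, OATP1B3) or [3H]-E1S (1 µM; OATP2B1) in HBSS pH 7.4, 3 min at 37°C. OATP-negative uptake was subtracted, and results expressed as % vehicle. Two experiments were run in duplicate. IC50 came from non-linear dose-response fits.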

[6] = Inhibition of OATP-mediated [3H]estradiol-17beta-glucuronide uptake in sandwich-cultured human hepatocytes at 100 uM after 1 day by beta-counting; type: ADME, cell-based, Hepatocyte
Method in brief: (§3)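 Day-1 human hepatocytes (seeded 350,000 cells/well, medium changed after 1 h) rinsed in HBSS at 37°C. Co-incubated with [3H]-E2 17G (1 µM, 1 min) or [3H]-rosuvastatin (0.5 µM, 1.5 min) plus compound or vehicle. Cells were washed in ice-cold HBSS, lysed in 0.5% Triton X-100, and counted by scintillation. Non-OATP accumulation (100 µM BSP) was subtracted. Results are % vehicle, protein-normalized, as mean ± SEM of three experiments in triplicate.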

[7] = Ratio of fCmax in portal vein of patient with chronic noncirrhotic HCV infection at 140 mg to IC50 for OATP2B1 (unknown origin) expressed in HEK293 cells; set-up: species or system Homo sapiens
[8] = Cmax in patient with chronic noncirrhotic HCV infection at 140 mg; type: ADME, organism-based; set-up: dose 140 mg; settings: human, in vivo
[9] = Inhibition of OATP-mediated [3H]rosuvastatin uptake in sandwich-cultured human hepatocytes at 100 uM after 8 days by beta-counting; type: ADME, cell-based, Hepatocyte
Method in brief: (§4)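 Hepatocytes were overlaid with Matrigel (0.25 mg/ml) on day 1 and cultured to day 8 in ITS/0.1 µM dexamethasone medium, changed daily. Uptake of [3H]-E2 17G (1 µM, 1 min) or [3H]-rosuvastatin (0.5 µM, 1.5 min) was run at 37°C in HBSS with compound or vehicle. The BSP (100 µM) accumulation was subtracted, and the OATP-mediated uptake was expressed as % vehicle, normalized to BCA protein and corrected with cell-free wells.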

[10] = Ratio of fCmax in portal vein of patient with chronic noncirrhotic HCV infection at 700 mg to IC50 for OATP2B1 (unknown origin) expressed in HEK293 cells; set-up: species or system Homo sapiens
[11] = fCmax in portal vein of patient with chronic noncirrhotic HCV infection at 700 mg; type: ADME; settings: human
[12] = biological target: T3, Solute carrier organic anion transporter family member 2B1; assay: Inhibition of OATP2B1 (unknown origin) expressed in MDCK2 cells assessed as reduction of [3H]estrone-3-sulfate uptake after 3 mins by beta-counting in presence of OATP inhibitor BSP; type: ADME, cell-based; settings: mdck-ii, 0.05 h
Plasma = assay: Plasma concentration in patient with chronic noncirrhotic HCV at 420 to 700 mg administered 3 times per day; type: ADME, cell-free; settings: human
[13] = Ratio of fCmax in portal vein of patient with chronic noncirrhotic HCV infection at 140 mg to IC50 for OATP1B3 (unknown origin) expressed in HEK293 cells; set-up: species or system Homo sapiens
[14] = fCmax in portal vein of patient with chronic noncirrhotic HCV infection at 140 mg; type: ADME; settings: human
[15] = Unbound fraction in human plasma; type: ADME, cell-free
[16] = biological target: T1, Solute carrier organic anion transporter family member 1B1; assay: Inhibition of OATP1B1 (unknown origin) expressed in HEK293 cells assessed as reduction of [3H]estradiol-17beta-glucuronide uptake after 3 mins by beta-counting in presence of OATP inhibitor BSP; type: ADME, cell-based; settings: hek293, 0.05 h
[17] = Inhibition of OATP-mediated [3H]rosuvastatin uptake in sandwich-cultured human hepatocytes at 100 uM after 1 day by beta-counting; type: ADME, cell-based, Hepatocyte; method in brief: as §3
[18] = Ratio of fCmax in portal vein of patient with chronic noncirrhotic HCV infection at 700 mg to IC50 for OATP1B3 (unknown origin) expressed in HEK293 cells; set-up: species or system Homo sapiens
[19] = Ratio of fCmax in portal vein of patient with chronic noncirrhotic HCV infection at 140 mg to IC50 for OATP1B1 (unknown origin) expressed in HEK293 cells; set-up: species or system Homo sapiens
[20] = biological target: T2, Solute carrier organic anion transporter family member 1B3; assay: Inhibition of OATP1B3 (unknown origin) expressed in HEK293 cells assessed as reduction of [3H]estradiol-17beta-glucuronide uptake after 3 mins by beta-counting in presence of OATP inhibitor BSP; type: ADME, cell-based; settings: hek293, 0.05 h
[21] = biological target: T1, Solute carrier organic anion transporter family member 1B1; assay: Inhibition of OATP1B1 (unknown origin) expressed in HEK293 cells assessed as reduction of [3H]estradiol-17beta-glucuronide uptake after 3 mins by beta-counting; type: ADME, cell-based; method in brief: as §2
[22] = Cmax at steady state in patient with chronic HCV infection at 140 mg administered 3 times per day; type: ADME, organism-based; set-up: dose 140 mg; settings: human, in vivo
[23] = biological target: T2, Solute carrier organic anion transporter family member 1B3; assay: Inhibition of OATP1B3 (unknown origin) expressed in HEK293 cells assessed as reduction of [3H]estradiol-17beta-glucuronide uptake after 3 mins by beta-counting; type: ADME, cell-based; method in brief: as §2
[24] = Residual OATP-mediated [3H]estradiol-17beta-glucuronide uptake in sandwich-cultured human hepatocytes at 100 uM after 8 days by beta-counting
[25] = Protein binding in rat; type: ADME, organism-based; settings: in vivo, read-out: PB (converted)
[26] = Cmax in patient with chronic noncirrhotic HCV infection at 700 mg; type: ADME, organism-based; set-up: dose 700 mg; settings: human, in vivo
[27] = Inhibition of OATP-mediated [3H]estradiol-17beta-glucuronide uptake in sandwich-cultured human hepatocytes at 100 uM after 8 days by beta-counting; type: ADME, cell-based, Hepatocyte; method in brief: as §4

inhibition (INH) [1]	inhibition (INH) [2]	inhibition (INH) [3]	IC50 [5] [µM]	inhibition (INH) [6]	Cmax [8] [ng/mL]	inhibition (INH) [9]	fCmax [11] [µM]	inhibition (INH) [12]	fCmax [14] [µM]	fraction unbound [15]	inhibition (INH) [16]	inhibition (INH) [17]	inhibition (INH) [20]	Compound	Ratio [4]	Ratio [7]	Ratio [10]	Ratio [13]	Ratio [18]	Ratio [19]	also measured
Active	Active	Active	–	–	–	–	–	–	–	–	–	–	–	COc1cc([C@@H]2[C@H]3CO[C@@]4(O)C(=O)[C@@H]2C=C([C@H]2Oc5cc(O)cc(O)c5C(=O)[C@@H]2O)[C@@H]34)ccc1O [SILIDIANIN]	–	–	–	–	–	–	–
Active	Active	Active	4.5	Active	40	Active	0.22	Not Active	0.04	0.05	Not Active	Active	Not Active	COc1cc([C@H]2Oc3cc([C@H]4Oc5cc(O)cc(O)c5C(=O)[C@@H]4O)ccc3O[C@@H]2CO)ccc1O [SILYBIN A]	0.02	0.01	0.05	0.01	0.08	0.004	concentration (Plasma): 4200 nM; IC50 [21]: 9.7 µM; Cmax [22]: 80 nM; IC50 [23]: 2.7 µM; residual activity [24]: 58%; fraction unbound [25]: 0.3; Cmax [26]: 580 ng/mL
Active	–	Active	0.8	Active	8	Active	0.7	Not Active	0.13	0.05	Not Active	Active	Not Active	COc1cc([C@@H]2Oc3cc([C@H]4Oc5cc(O)cc(O)c5C(=O)[C@@H]4O)ccc3O[C@H]2CO)ccc1O [SILYBIN B]	0.08	0.16	0.88	0.03	0.14	0.02	inhibition (INH) [27]: Active; IC50 [21]: 8.5 µM; Cmax [22]: 16 nM; IC50 [23]: 5 µM; fraction unbound [25]: 0.3; Cmax [26]: 220 ng/mL
